Molecular target: T1, murine PDS (Mus musculus, UniProt Q9R155)
T1 sequence (Q9R155 1-780): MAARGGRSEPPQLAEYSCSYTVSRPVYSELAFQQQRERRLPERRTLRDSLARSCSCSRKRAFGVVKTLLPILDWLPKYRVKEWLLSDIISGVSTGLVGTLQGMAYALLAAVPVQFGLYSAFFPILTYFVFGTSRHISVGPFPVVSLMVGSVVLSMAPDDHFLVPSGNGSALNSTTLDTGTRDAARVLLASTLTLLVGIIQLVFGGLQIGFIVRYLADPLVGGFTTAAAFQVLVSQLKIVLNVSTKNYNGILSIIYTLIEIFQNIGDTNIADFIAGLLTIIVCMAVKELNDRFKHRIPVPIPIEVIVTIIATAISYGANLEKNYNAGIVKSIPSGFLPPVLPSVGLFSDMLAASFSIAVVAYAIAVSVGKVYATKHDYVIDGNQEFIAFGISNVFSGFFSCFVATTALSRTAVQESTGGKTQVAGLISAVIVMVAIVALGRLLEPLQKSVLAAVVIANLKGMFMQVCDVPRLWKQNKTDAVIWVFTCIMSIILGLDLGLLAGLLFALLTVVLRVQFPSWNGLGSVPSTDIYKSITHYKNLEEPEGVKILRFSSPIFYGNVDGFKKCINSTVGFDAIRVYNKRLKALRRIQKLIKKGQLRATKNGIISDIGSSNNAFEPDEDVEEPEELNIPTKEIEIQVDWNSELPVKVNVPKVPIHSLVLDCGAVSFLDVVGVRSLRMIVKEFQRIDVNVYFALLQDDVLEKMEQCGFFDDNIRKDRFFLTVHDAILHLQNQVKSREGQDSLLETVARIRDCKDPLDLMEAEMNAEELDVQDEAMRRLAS
Assay: functional cell-based assay of PDS-mediated Cl-/I- exchange
Conditions: Fischer rat thyroid cells expressing murine PDS
Outline: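 Fischer rat thyroid cells stably co-expressing murine pendrin and the halide-sensitive fluorescent protein EYFP-H148Q/I152L/F46L. Pendrin-mediated Cl–/I– exchange is followed through this halide-sensing fluorescent reporter. Inhibition is reported as IC50.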

| PDS inhibition activity (in words) | Structure (SMILES) |
| --- | --- |
| minimal PDS inhibition activity | Cn1nc(C(=O)O)c2c1CCN(C(=O)Nc1ccc(Cl)cc1)C2 [Compound 21] |
| minimal PDS inhibition activity | CCOC(=O)c1nn(C)c2c1CN(C(=O)Nc1ccc(Cl)cc1)CC2 [Compound 20] |

Reference: article PMC6690761 (Bioorganic & medicinal chemistry letters, 2019)
